# NR2E3 ag-1 = agonists of human nuclear receptor NR2E3 | GST-NR2E3/biotin-RetCOR TR-FRET, 1536-well | inhibition of corepressor binding, % at 4.78 µM | hit rate 0.12% among 320,000;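 active = percent inhibition above the cutoff of mean plus 3 SD of all tested compounds, set per screening campaign, cut at about 20% in these data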;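 also: 0% = DMSO wells and 100% = biotin wells as full block of FRET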
# Target sequence (Q9Y5X4 whole entry, looked up): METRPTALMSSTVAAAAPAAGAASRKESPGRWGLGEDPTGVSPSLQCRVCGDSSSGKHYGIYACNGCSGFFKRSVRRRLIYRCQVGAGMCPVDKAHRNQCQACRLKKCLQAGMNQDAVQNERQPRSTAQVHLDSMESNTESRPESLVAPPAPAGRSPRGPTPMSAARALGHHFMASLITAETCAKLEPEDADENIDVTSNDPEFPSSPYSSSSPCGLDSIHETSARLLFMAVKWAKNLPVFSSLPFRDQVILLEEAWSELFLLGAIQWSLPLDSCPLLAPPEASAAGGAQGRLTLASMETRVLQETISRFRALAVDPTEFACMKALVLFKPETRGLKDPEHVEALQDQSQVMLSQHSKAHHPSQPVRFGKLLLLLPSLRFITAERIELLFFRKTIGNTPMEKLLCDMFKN
#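 Material: NR2E3–RetCOR corepressor complex | Quantity: 1.35 nM GST-tagged NR2E3 final | Schedule: 5 h at 4 °C | Replication: Singlicate compound wells | Reagent: RetCOR corepressor, biotinylated, 7 nM | Controls: Biotin wells as high control, 0.6% DMSO wells as low control | Signal: TR-FRET, Eu(K)-anti-GST donor, streptavidin-D2 acceptor, ex 340, em 617/671 nm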
# PP5 primary = blocks human protein phosphatase 5 activity; P53041; purified PP5c, OMFP substrate fluorescence; inhibition, % at 6.7 µM; hit rate 0.18% among 320,000;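 active = inhibition above the campaign's mean inhibition across all tested compounds plus 3 SD, cut at about 9.5% in these data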;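 also: 0% = DMSO only and 100% = 100 µM cantharidin control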
# NR2E3 ag-2 = agonists of human NR2E3 nuclear receptor | Q9Y5X4 | CHO-S Gal4-NCOR/VP16-NR2E3 two-hybrid, luciferase | inhibition of corepressor binding, % at 3.98 µM | hit rate 0.35% among 360,000;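 active = inhibition above the mean of all tested compounds plus 3 SD, cut at about 70% in these data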;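 also: 0% = DMSO with NR2E3 transfected cells and 100% = cells lacking NR2E3 construct; higher means lower luciferase signal from less NR2E3 corepressor binding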
# PP1 inh = counter-screen for PP5 inhibitors: inhibitors of human PP1-alpha; P62136; purified PP1alpha, OMFP fluorescence; inhibition, % at 6.7 µM; hit rate 0.9% among 320,000; AID 2235;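 active = inhibition above the mean inhibition of all tested compounds plus 3 SD, computed separately for each screening campaign, cut at about 15% in these data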
# PP1 inh confirm = human PP1 phosphatase inhibition, confirmation; shares compounds with PP1 inh; purified PP1alpha, OMFP substrate fluorescence; inhibition, % at 6.7 µM; hit rate 52% among 1,900; AID 2358;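 active = mean PP1 inhibition above a set limit taken from the earlier primary screen, cut at about 15% in these data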
# PP5 inh counter = inhibits human PP5 phosphatase in PP1 counter-screen; purified PP5c, OMFP fluorescence; hit rate 4% among 1,900; inhibition, % at 6.7 µM; shares compounds with PP1 inh;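 active = mean PP5 inhibition over triplicate wells above about 9.5% taken from the earlier PP1 screen, limit read from the data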
# * hit, by the source's call; nt = no result given. Only some compounds are listed: those with a hit (about 1.3% of all), similar ones and a draw of the others.
SMILES,NR2E3 ag-1,PP5 primary,NR2E3 ag-2,PP1 inh,PP1 inh confirm,PP5 inh counter
Cc1cccc(NC(=O)C(=O)NNC(=O)c2ccc(C(C)(C)C)cc2)c1,4.8,-2.5,-2.5,21.3*,9.8,-1.4
CCN(C(=O)COC(=O)CCOc1ccc(C(C)(C)C)cc1)c1c(N)n(Cc2ccccc2)c(=O)[nH]c1=O,nt,nt,15.7,nt,nt,nt
C=C(C)COc1ccc(-c2n[nH]c(C)c2-c2ccc(OC)c(OC)c2)c(O)c1,2.1,8.0,-26.1,6.8,nt,nt
COc1cccc(NC(=O)Nc2nnc(-c3ccccc3SCc3ccccc3)s2)c1,-2.5,-1.2,-26.3,6.4,nt,nt
Cc1c(NC(=O)c2cccc(-c3cc4ccccc4oc3=O)c2)cccc1-c1nc2ncccc2o1,-19.3,1.0,-133.7,23.4*,30.8*,0.4
CCn1c(=O)n(CC)c2cc(N3CCCC3)c(NC(=O)c3cc(Cl)ccc3OC)cc21,1.6,-0.5,-29.6,-4.2,nt,nt
O=C(COC(=O)/C=C/c1ccccc1F)Nc1nnc(-c2ccccc2)o1,-2.7,-2.6,1.6,21.3*,22.1*,-1.1
CCCCc1ncc(CN2CCC(n3nccc3NC(=O)c3ccccc3OC)CC2)[nH]1,-3.4,0.7,-3.7,2.2,nt,nt
COc1cc(/C=N/NC(=O)c2ccccc2O)ccc1OCC(=O)Nc1ccccc1,-1.5,3.3,6.8,18.3*,15.6*,-8.3
CN1CCN(C(c2ccc(Br)cc2)c2cc(Cl)c3cccnc3c2O)CC1 (centres undefined),2.4,4.8,4.4,24.1*,3.2,-1.1
CCCCC(=O)N(C)c1c(C)nc2ccc(C(=O)NCCN(C)C)cn12,nt,nt,3.5,nt,nt,nt
COc1c(N2CCN(C(=S)Nc3ccc(F)cc3)C(C)C2)c(F)cc2c(=O)c(C(=O)O)cn(C3CC3)c12 (centres undefined),3.6,4.2,-5.9,-2.1,nt,nt
COc1ccc(C(=O)NCCc2nnc3ccc(SCC(=O)Nc4ccccc4F)nn23)cc1,2.0,1.3,-2.3,1.5,nt,nt
O=C(NCCCN1CCOCC1)C(=O)NCC1OCCN1S(=O)(=O)c1ccc(Cl)cc1 (centres undefined),nt,nt,-5.0,nt,nt,nt
O=c1cc(CCl)nc(Cc2c(Cl)cccc2Cl)[nH]1,0.8,1.6,-13.3,-2.0,nt,nt
O=C(O)c1cc(-c2cccs2)nn1-c1cccc(Cl)c1,1.3,-1.2,-21.5,28.8*,27.5*,-6.4
COc1ccc(NC(=O)NNC(=O)C(O)(c2ccccc2)c2ccccc2)cc1,2.0,-1.8,0.1,21.4*,0.6,-3.2
CCOC(=O)N1CCN(CC(O)COc2ccc(OC)cc2C(C)(C)C)CC1 (centres undefined),1.1,-2.4,-12.2,-1.4,nt,nt
OCCC1CN(C/C=C/c2ccco2)CCN1Cc1ccccc1 (centres undefined),-0.5,0.3,-17.8,1.2,nt,nt
O=C(N/N=C/c1ccncc1)c1cccc(NC(=O)c2ccc(Cl)cc2)c1,-6.8,1.3,-12.1,30.7*,12.1,-1.4
CCc1ccc(Nc2n[n+](-c3ccccc3)c(-c3ccc(N(CC)CC)cc3)s2)cc1,11.1,1.2,-18.4,24.4*,10.4,-2.4
CCc1nnc(NC(=O)c2ccc(S(=O)(=O)N(CC)Cc3ccccc3)cc2)o1,2.0,-3.6,33.6,36.4*,32.1*,-0.1
Cc1ccc(C(=O)OC(C)C(=O)c2cc(C)c(C)cc2C)o1 (centres undefined),1.9,4.2,-15.7,-1.2,nt,nt
Cc1cc(C(F)(F)F)c(C#N)c(SCC(=O)Nc2nc3ccccc3s2)n1,-0.6,-0.6,31.4,-1.0,nt,nt
COc1ccc(OC)c(NC(=O)Cc2nn(C)c(=O)c3ccccc23)c1,1.3,3.3,38.2,0.2,nt,nt
SMILES,NR2E3 ag-1,PP5 primary,NR2E3 ag-2,PP1 inh,PP1 inh confirm,PP5 inh counter
CCOC(=O)c1ncccc1NC(=O)CC(=O)Nc1cccnc1C(=O)OCC,3.5,-0.5,-5.4,26.9*,4.9,1.2
CCOC(=O)C1CCCN(c2nc3ccccc3nc2C(C#N)C(=O)OCC)C1 (centres undefined),-0.5,4.0,3.2,21.0*,1.3,1.4
Cn1cccc1C(=O)Nc1nc(-c2ccccn2)cs1,-3.1,5.5,-29.1,32.5*,41.4*,1.4
COc1ccc(-c2cc(C(=O)NNC(=S)NC(=O)c3c(-c4ccccc4)noc3C)[nH]n2)cc1,1.7,2.2,-27.2,17.7*,16.9*,-0.5
O=[N+]([O-])c1nn(-c2ccc3c(c2)OCCO3)n(O)c1=NCCCO,-2.2,-2.2,14.5,-1.1,nt,nt
C#CCn1c(=NC(=O)c2cc(-c3cccs3)nc3ccccc23)sc2cc(S(N)(=O)=O)ccc21,-2.0,3.5,6.8,20.3*,4.0,-0.5
C[C@@H]1CN([C@H](C)CO)C(=O)c2cc(C#Cc3ccccc3F)cnc2O[C@@H]1CN(C)S(=O)(=O)c1ccccc1F,nt,nt,3.1,nt,nt,nt
Cc1ccc(-c2nn(-c3ccccc3)cc2C2CC(c3cccs3)=NN2C(=O)CCC(=O)O)cc1 (centres undefined),1.2,2.9,-8.1,18.9*,10.3,-0.8
Cc1ccc(-n2nc(C(=O)O)cc2-c2ccccc2Cl)cc1,1.3,-0.8,-11.2,5.0,nt,nt
CC1NS(=O)(=O)c2cc([N+](=O)[O-])ccc21 (centres undefined),nt,nt,-15.2,nt,nt,nt
COc1cccc(/C=C/C(=O)OCC(=O)Nc2nnc(-c3ccccc3)o2)c1,-1.1,-2.3,-21.5,38.0*,25.3*,-0.9
O=C1C=CC2=C3c4cc(O)c(O)cc4CC3(O)COC2=C1O (centres undefined),nt,nt,-43.7,nt,nt,nt
CCOc1ccc(-n2c(O)c(/C=N/NC(=O)C3COc4ccccc4O3)c3ccccc3c2=O)cc1 (centres undefined),3.1,1.3,-34.6,23.5*,28.2*,-6.0
O=C(Nc1ccc(N2CCCC2)cc1)c1ccccc1[N+](=O)[O-],-1.4,1.3,-9.4,19.0*,-4.4,-2.5
Cc1ccc2nc(NC(=O)C3CCN(S(=O)(=O)c4cc([N+](=O)[O-])ccc4Cl)CC3)sc2c1,5.0,1.4,-33.2,20.4*,25.9*,3.4
O=C(Cc1ccc(NS(=O)(=O)c2ccc(F)cc2)cc1)NCc1cccnc1,2.0,2.8,-23.8,2.4,nt,nt
O=C(Nc1ccc(Br)cc1)c1ccc(N2C(=O)C3CCCCC3C2=O)cc1 (centres undefined),4.6,3.7,-16.2,-1.1,nt,nt
Cc1nnc(NC(=O)c2cc(-c3ccco3)nc3ccccc23)s1,1.1,-0.7,-29.0,29.7*,5.9,-0.4
CCCNC(=O)c1cc(C2CCCCN2S(C)(=O)=O)on1 (centres undefined),nt,nt,-42.0,nt,nt,nt
O=C(NCCc1ccccc1)/C(=C\c1ccc([N+](=O)[O-])cc1)NC(=O)c1ccc(Br)cc1,2.5,0.9,1.8,18.2*,21.8*,-2.2
c1ccc(-c2nc(NC3CCCC3)c3ccccc3n2)cc1,-7.9,7.7,-11.9,3.3,nt,nt
CC(C)C(NC(=O)c1ccc(Cl)c([N+](=O)[O-])c1)C(=O)NCc1ccccn1 (centres undefined),nt,nt,-8.5,nt,nt,nt
NC(c1csc(Nc2nccc(C(F)(F)F)n2)n1)C1CCCCC1 (centres undefined),nt,nt,-14.7,nt,nt,nt
Cc1c(/C=N/NC(=O)CNc2ccccc2)c2ccccn2c1C(=O)c1ccc(Cl)cc1,0.5,4.9,-3.9,20.5*,5.8,-0.1

# Assay outcomes from PubChem BioAssay.
